ChEMBL document CHEMBL1123566, “Synthesis and cardiac electrophysiological activity of 2- and 3-[(substituted phenyl)alkyl]quinuclidines. Structure-activity relationships” (1987)
Values joined by “and” are separate entries in the source; they are usually repeats but may differ in a detail not shown here. Equal values may be shown once.

Experiments:
Canis familiaris [1] = assay: Conduction time was determined by intraduodenal administration of two dosages of 3 mg/kg (high dose) of compound in anesthetized dogs. Value was reported for experiment 2; type: functional, Canis lupus familiaris
In short: (§1)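 Anesthetized dogs given the compound intraduodenally, generally as two doses with the second a cumulative total (low/high). FRP and CT measured at 15, 30 and 45 min after dosing. HR and BP taken during nonpacing intervals. Values are percent change from control per animal. Activity criterion is FRP or CT prolonged ≥12%. Vehicle: 5% dextrose in water/tragacanth.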

Canis familiaris [2] = assay: Conduction time was determined by intraduodenal administration of two dosages of 3 mg/kg (low dose) of compound in anesthetized dogs. Value was reported for experiment 1; type: functional, Canis lupus familiaris
In short: (§2)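 Anesthetized dogs; compound given intraduodenally, generally as two doses, the second a cumulative (high) dose. LV functional refractory period and conduction time measured 15, 30 and 45 min after dosing; heart rate and blood pressure measured during nonpacing intervals. Values are % change from control, given per individual animal. Active if FRP or CT prolonged by ≥12%.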

Canis familiaris [3] = assay: Heart rate was determined by intraduodenal administration of two dosages of 3 mg/kg of (high dose) compound in anesthetized dogs. Value was reported for experiment 2; type: functional, Canis lupus familiaris; in short: as §1
Canis familiaris [4] = assay: Heart rate was determined by intraduodenal administration of two dosages of 3 mg/kg of (low dose) compound in anesthetized dogs. Value was reported for experiment 1; type: functional, Canis lupus familiaris; in short: as §2
Canis familiaris [5] = assay: Left ventricular refractory period was determined by intraduodenal administration of two dosages of 1 mg/kg of (low dose) compound in anesthetized dogs. Value was reported for experiment 3; type: functional, Canis lupus familiaris, Cardiac ventricle
In short: (§3)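 Anesthetized dogs, usually given two intraduodenal doses, with the second dose cumulative (low/high). Left ventricular FRP and CT were determined at 15, 30 and 45 min after dosing. HR and BP were measured during nonpacing intervals. Values are % change from control at low/high dose, for individual animals. The vehicle-stability set used 5% dextrose in water/tragacanth (n = 8).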

Canis familiaris [6] = assay: Heart rate was determined by intraduodenal administration of two dosages of 10 mg/kg of (high dose) compound in anesthetized dogs. Value was reported for experiment 1; type: functional, Canis lupus familiaris; in short: as §2
Canis familiaris [7] = assay: Heart rate was determined by intraduodenal administration of two dosages of 10 mg/kg of (high dose) compound in anesthetized dogs. Value was reported for experiment 3; type: functional, Canis lupus familiaris; in short: as §1
Canis familiaris [8] = assay: Heart rate was determined by intraduodenal administration of two dosages of 1 mg/kg of (low dose) compound in anesthetized dogs. Value was reported for experiment 2; type: functional, Canis lupus familiaris; in short: as §1
Canis familiaris [9] = assay: Left ventricular refractory period was determined by intraduodenal administration of two dosages (high/low) of 10 g/kg of compound in anesthetized dogs. Value was reported for experiment 3; type: functional, Canis lupus familiaris, Cardiac ventricle; settings: in the assay text read “10 mg/kg” for “10 g/kg”; in short: as §3
Canis familiaris [10] = assay: Left ventricular refractory period was determined by intraduodenal administration of two dosages of 10 mg/kg of (high dose) compound in anesthetized dogs. Value was reported for experiment 1; type: functional, Canis lupus familiaris, Cardiac ventricle
In short: (§4)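 Anesthetized dogs received two intraduodenal doses, the second cumulative (low dose/high dose). Left ventricular FRP and CT were measured 15, 30 and 45 min after dosing. Heart rate and mean blood pressure were taken during nonpacing intervals. Values are percent change from control. The vehicle was 5% dextrose in water/tragacanth. Activity was defined as ≥12% prolongation of FRP or CT.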

Canis familiaris [11] = assay: Left ventricular refractory period was determined by intraduodenal administration of two dosages of 1 mg/kg of (low dose) compound in anesthetized dogs. Value was reported for experiment 2; type: functional, Canis lupus familiaris, Cardiac ventricle; in short: as §3
Canis familiaris [12] = assay: Left ventricular refractory period was determined by intraduodenal administration of two dosages of 3 mg/kg of (high dose) compound in anesthetized dogs. Value was reported for experiment 2; type: functional, Canis lupus familiaris, Cardiac ventricle; in short: as §3
Canis familiaris [13] = assay: Mean arterial blood pressure was determined by intraduodenal administration of two dosages of 10 mg/kg of (high dose) compound in anesthetized dogs. Value was reported for experiment 1; type: functional, Canis lupus familiaris; in short: as §4
Canis familiaris [14] = assay: Mean arterial blood pressure was determined by intraduodenal administration of two dosages of 10 mg/kg of (high dose) compound in anesthetized dogs. Value was reported for experiment 3; type: functional, Canis lupus familiaris; in short: as §3
Canis familiaris [15] = species: Canis familiaris; assay: In vitro electrophysiological evaluation in canine cardiac ventricular muscle reported as maximum % change for functional refractory period (FRP) at 0.1-100 uM concentration range; parameters: species or system Canis lupus familiaris, Muscle tissue
Canis familiaris [16] = species: Canis familiaris; assay: In vitro electrophysiological evaluation in canine cardiac ventricular muscle reported as maximum % change for conduction time(CT) at 0.1-10 uM concentration range; Minimal (<IO%increase or a decrease in CT); type: functional, Canis lupus familiaris, Muscle tissue
In short: (§5)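 Canine right ventricular/papillary muscle strips in oxygenated Tyrode's, extracellular extra-stimulus conduction-interval method. FRP and CT are read from conduction-interval curves before and during rising concentrations. Compound is a 10 mM aqueous stock diluted into Tyrode's. Each strip is used once as its own control. Readouts are percent change from control at 10 μM, plus the maximum change with its concentration.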

Canis familiaris [17] = species: Canis familiaris; assay: (§6) In vitro electrophysiological evaluation in canine cardiac ventricular muscle reported as % change for the functional refractory period (FRP) concentration range of 0.1-100 uM; parameters: species or system Canis lupus familiaris, Muscle tissue
In short: (§7)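 Canine right ventricle and papillary muscle strips in oxygenated Tyrode's solution, fitted with stimulating and recording electrodes. The extra-stimulus conduction-interval method was adapted for in vitro use. FRP and CT were read from a conduction-interval curve before and after various compound concentrations, and expressed as percent change from control. Compounds were taken from 10 mM deionized-water stock into Tyrode's. Each strip was used once as its own control.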

Canis familiaris [18] = species: Canis familiaris; assay: In vitro electrophysiological evaluation in canine cardiac ventricular muscle reported as % change for conduction time(CT) at 0.1-100 uM concentration range; type: functional, Canis lupus familiaris, Muscle tissue; in short: as §5
Canis familiaris [19] = species: Canis familiaris; assay: In vitro electrophysiological evaluation in canine cardiac ventricular muscle reported as % change for conduction time(CT) at 0.1-10 uM concentration range; Minimal (<IO%increase or a decrease in CT); type: functional, Canis lupus familiaris, Muscle tissue; in short: as §5
Canis familiaris [20] = species: Canis familiaris; assay: In vitro electrophysiological evaluation in canine cardiac ventricular muscle reported as maximum % change for functional refractory period (FRP) at 0.1-10 uM concentration range; parameters: species or system Canis lupus familiaris, Muscle tissue
Canis familiaris [21] = species: Canis familiaris; assay: In vitro electrophysiological evaluation in canine cardiac ventricular muscle reported as maximum % change for conduction time(CT) at 0.1-100 uM concentration range; Minimal (<IO%increase or a decrease in CT); type: functional, Canis lupus familiaris, Muscle tissue; in short: as §7
Canis familiaris [22] = species: Canis familiaris; assay: In vitro electrophysiological evaluation in canine cardiac Purkinje fibres reported as maximum percent change Vmax concentration range of 1-100 uM; type: functional; settings: Canis lupus familiaris; Purkinje fiber
In short: (§8)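 Canine cardiac Purkinje fibers, intracellular recording, paced at a basic cycle length of 1 s. APD95 and Vmax are recorded together across cumulative concentrations. Compound is a 10 mM aqueous stock diluted into Tyrode's solution. Each fiber is used once as its own control. Readouts are percent change from control at 10 μM, and the maximum change with the concentration where it occurred.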

Canis familiaris [23] = species: Canis familiaris; assay: as §6; parameters: species or system Canis lupus familiaris, Muscle tissue; in short: as §5; remark: listed apart in the source
Canis familiaris [24] = species: Canis familiaris; assay: In vitro electrophysiological evaluation in canine cardiac Purkinje fibres reported as maximum percent change Vmax concentration range of 0.1-10 uM; type: functional; settings: Canis lupus familiaris; Purkinje fiber; in short: as §8
Canis familiaris [25] = species: Canis familiaris; assay: In vitro electrophysiological activity in canine cardiac Purkinje fibres given as maximum % change for action potential duration at 0.01-100 uM concentration; type: functional, Canis lupus familiaris, Purkinje fiber; in short: as §8
Canis familiaris [26] = species: Canis familiaris; assay: In vitro electrophysiological activity in canine cardiac Purkinje fibres given as maximum % change for action potential duration at 0.1-10 uM concentration; type: functional, Canis lupus familiaris, Purkinje fiber
In short: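 Canine cardiac Purkinje fibres, intracellular recording at 1 s basic cycle length, over cumulative concentration ranges. Compound 10 mM stock in deionized water diluted into Tyrode's. Each fibre used once as its own control. Value is the maximum % change from control in APD at 95% repolarization, with the concentration where it occurred; both values given if a biphasic response (>20% reversal) occurred.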

CCCCCCC[N+](CC)(CC)CCCCc1ccc(Cl)cc1.O=P([O-])(O)O [CLOFILIUM PHOSPHATE]
CT (Canis familiaris [1]): -7% | CT (Canis familiaris [2]): -4% | HR (Canis familiaris [3]): -6% | HR (Canis familiaris [4]): -9% | LV FRP (Canis familiaris [5]): 4% | HR (Canis familiaris [6]): -24% | HR (Canis familiaris [7]): -11% | HR (Canis familiaris [8]): -2% | L (Canis familiaris [9]): 23% | LV FRP (Canis familiaris [10]): 22% | LV FRP (Canis familiaris [11]): -1% | LV FRP (Canis familiaris [12]): 2% | Mean blood pressure (Canis familiaris [13]): -11% | Mean blood pressure (Canis familiaris [14]): 4% | FRP (Canis familiaris [15]): -3% and 14% and 7% | CT (Canis familiaris [16]): <10% | FRP (Canis familiaris [17]): 11% and 5% | CT (Canis familiaris [18]): 11% | CT (Canis familiaris [19]): <10% | FRP (Canis familiaris [20]): 38% | CT (Canis familiaris [21]): <10% | Vmax (Canis familiaris [22]): -69% and -65% | FRP at 10microM (Canis familiaris [23]): -3% | Vmax (Canis familiaris [24]): -11% | APD95 (Canis familiaris [25]): 27% and 55% | APD95 (Canis familiaris [26]): 52%
